5 compounds from ChEMBL document CHEMBL3272115, “Synthesis and microbiological activities of beta-(1-chloro-2-naphthyl) alanine and beta-(1-bromo-2-naphthyl) alanine” (1976) can be followed below.

Test [1] concerns Lactiplantibacillus plantarum. Briefly: Antimicrobial activity against Lactobacillus plantarum ATCC 8014 after 18 hrs by spectrophotometry in presence of 40 ug/ml each of phenylalanine,tyrosine and tryptophan. Format: functional.
The subject of test [2] is Escherichia coli. Description: Antimicrobial activity against Escherichia coli ATCC 9723 after 16 hrs by spectrophotometry. The test is classed as functional. The settings on record: ATCC 9723, 16 h. Summed up:
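Stock of 10 mg in 10 ml sterile water (slight warming), serially diluted into autoclaved medium tubes, tested up to 200 µg/ml. Incubated at 37° for 16 h after inoculation. Turbidity read at 625 nm against an uninoculated medium blank. MIC taken as the minimum inhibitory concentration, with controls and at least six repeat assays.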

Test [3] can be described thus: (§1) Antimicrobial activity against Leuconostoc dextranicum ATCC 8086 after 18 hrs by spectrophotometry in presence of 40 ug/ml each of phenylalanine,tyrosine and tryptophan. As to conditions: Leuconostoc mesenteroides, ATCC 8086, 18 h. Format: functional, Leuconostoc mesenteroides subsp. dextranicum.
The nature of test [4]: Antimicrobial activity against Leuconostoc dextranicum ATCC 8086 after 18 hrs by spectrophotometry. The test is classed as functional, Leuconostoc mesenteroides subsp. dextranicum. The settings on record: Leuconostoc mesenteroides, ATCC 8086, 18 h. Summed up:
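Basal lactic-acid-bacteria medium with 0.2 µg/ml calcium pantothenate and 0.02 µg/ml pantethine; Phe and Tyr omitted, Trp at 3 µg/ml; phosphate raised fourfold and 100 µg/ml glutamine added. Aqueous stock (1 mg/ml) serially diluted, up to 200 µg/ml. Incubated at 30° for 18 h. Turbidity read at 625 nm against an uninoculated blank. MIC from at least six repeats.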

Test [5] relates to Lactiplantibacillus plantarum. Briefly: Antimicrobial activity against Lactobacillus plantarum ATCC 8014 after 18 hrs by spectrophotometry. Format: functional. As to conditions: ATCC 8014, 18 h. In short, it runs like this:
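Basal lactic-acid-bacteria medium with 0.2 µg/ml calcium pantothenate and 0.02 µg/ml pantethine; phenylalanine and tyrosine omitted, and tryptophan lowered to 3 µg/ml; for this strain, Phe and Tyr at 1 µg/ml. Aqueous stock (1 mg/ml) serially diluted, up to 200 µg/ml. Incubated at 30° for 18 h. Absorbance read at 625 nm versus an uninoculated blank. MIC from at least six repeats.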

For test [6], the system named is Leuconostoc mesenteroides subsp. dextranicum. The test is described as §1. The test is classed as functional.

Values after ≈ are worked out from the molar mass of the structure shown. Active and inactive are the calls of the source.

As to `NC(Cc1ccc(O)cc1Cl)C(=O)O` (stereo not drawn), the MIC in test [1] (ATCC 8014, 18 h) turned out to be 200 µg/mL; in test [2], 2 µg/mL (≈ 9.27 µM); in test [3] it was 200 µg/mL; in test [4] it was 6 µg/mL (≈ 27.8 µM); in test [5] it was 0.6 µg/mL (≈ 2.78 µM).
`NC(Cc1ccc2ccccc2c1Cl)C(=O)O` (racemic): the minimal inhibitory concentration (MIC) result in test [1] and in test [6] was “Active” each time. For the same compound, the MIC was > 200 µg/mL in test [2], 20 µg/mL (≈ 80.1 µM) in test [4] and 20 µg/mL (≈ 80.1 µM) in test [5].
As to `NC(Cc1ccc2ccccc2c1)C(=O)O` (stereo not drawn), the MIC in test [2], in test [4] and in test [5] was > 200 µg/mL throughout.
As for `NC(Cc1cccc2ccccc12)C(=O)O` (stereo not drawn), the MIC entry in test [1] and in test [6] was “Active” each time. Also, the MIC is > 200 µg/mL in test [2], 200 µg/mL (≈ 929 µM) in test [4] and 200 µg/mL (≈ 929 µM) in test [5].
Consider `NC(Cc1ccc2ccccc2c1Br)C(=O)O` (racemic), for which the MIC result in test [1] and in test [6] was “Active” in each case. For the same compound, the MIC in test [2], in test [4] and in test [5] was 200 µg/mL (≈ 680 µM) in each case.

The MIC is the smallest concentration in the dilution series that meets the test's criterion for growth inhibition.
